# Assay results as given in PubChem BioAssay AID504382 (The Scripps Research Institute Molecular Screening Center, 2011).
# Among all 2,500 compounds or so, about 460 (18%) were called active.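 The calls were made as follows: active = mean activation above a cutoff of low control average plus 3 SD from the earlier screen (cut at about 12% in these data); inactive = the rest.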 Only a sample is shown.
# Test: IANBD-channel fluorescence artefacts in buffer – biochemical, artefact control for cardiac RTF calcium sensitizer project, confirmation (AID 504382)
# Details: IANBD fluorescence interference counterscreen, EC20 Ca2+, at 7.2 µM, active compounds read high, scaled: EC20 calcium 0, EC100 calcium 100
# Summary of the method: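 Medium: MOPS buffer, 190 mM, with KCl, MgCl2, EGTA, NTA, DTT, pH 7.20; Dosing: one dose of 7.2 µM, 0.7% DMSO; Probe or stimulus: calcium at EC20 level, 0.472 mM final; Incubation: 15 min, 25 °C; Evaluation: compound fluorescence interference relative to control well signal range; Signal: fluorescence, 480/540 nm.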
row,Compound,fluorescence artifact activation
1,COc1cc(N2CCCC2)c(OC)cc1/C=C(/C#N)c1ccc(Br)cc1,0.93% (inactive)
2,CCOC(=O)/C(=C/C=C1\Sc2cc(OCC)c(OCC)cc2N1CC)C(C)=O,5.45% (inactive)
3,Cn1cc(/C=C/c2cc[n+](C)cc2)c2cc(Cl)ccc21,0.1% (inactive)
4,O=c1nc2c(O)cccn2c2c1c(=O)[nH]c1ccccc12,0.02% (inactive)
5,O=C1CCc2cc(S(=O)(=O)NC3CCCCC3)ccc2N1,-0.07% (inactive)
6,CN(C)c1ccc(/C=C(/C#N)C(=O)NCc2ccccc2)o1,2.9% (inactive)
7,CC(C)C[C@@H](CN=[N+]=[N-])N1CCN(C)CCC1=O,0.09% (inactive)
8,CCCn1c(=N)n(CC(O)c2ccco2)c2ccccc21 (stereo not drawn),0.03% (inactive)
9,Cc1ccc2c(c1)[C@H]1[C@H](CO2)[C@H](c2ccccc2)[C@]2(C)C(=O)N(Cc3ccc(F)cc3)CC(=O)N12,0.19% (inactive)
10,Cc1ccnc(NC(=O)c2ccc(Br)s2)c1,0.08% (inactive)
11,Cc1oc2c(cc(NS(=O)(=O)c3ccc(C(C)C)cc3)c3ccccc32)c1C(=O)O,-0.05% (inactive)
12,OCCN(CCO)c1nc(N2CCCCC2)c2nc(N(CCO)CCO)nc(N3CCCCC3)c2n1,11.3% (inactive)
13,Cc1ccc(S(=O)(=O)Nc2ccc3ncccc3c2[N+](=O)[O-])cc1,0.33% (inactive)
14,CCOc1ccc(C2C(C#N)=C(N)SC(N)=C2C#N)cc1OCC,11.7% (active)
15,COc1cc(/C=C2\SC(=Nc3ccc(Cl)c(C(=O)O)c3)NC2=O)c(Br)c(Br)c1O,17.6% (active)
16,CCN1CCN(c2c(/C=C3\SC(=S)N(Cc4ccco4)C3=O)c(C)c(C#N)c(=O)n2C)CC1,0.03% (inactive)
17,CCCNC(=S)N1CCC(NC(=O)C23CC4CC(CC(C4)C2)C3)CC1,0.09% (inactive)
18,CN1CCN(c2ccc(-c3cccc(NC(=O)COc4ccccc4)c3)nn2)CC1,9.37% (inactive)
19,O=C1S/C(=C\c2ccc(N3CCOCC3)o2)C(=O)N1Cc1ccc(F)cc1,-0.07% (inactive)
20,O=C(Cn1c(=O)c(=O)n(Cc2ccccc2)c2ccc(Cl)cc21)Nc1ccc(F)cc1F,0.95% (inactive)
21,CC1=C(C(=O)N(C)C)C(c2ccc(C)s2)NC(=S)N1 (stereo not drawn),0.26% (inactive)
22,N#C/C(=C/c1ccc(N2CCCCC2)o1)C(=O)Nc1ccc2ccccc2c1,52.8% (active)
23,CCn1c(NC(=O)Nc2cccc(C)c2C)cc2sccc21,0.08% (inactive)
24,O=c1cc(CN2CCCc3ccccc32)nc2sccn12,0.01% (inactive)

row,Compound,fluorescence artifact activation
1,COC(=O)CCC(=O)OC1(C)C(=O)C2=CN(Cc3ccc(OC)cc3)C(c3ccc(OC)cc3)=CC2=C(Br)C1=O (stereo not drawn),-0.01% (inactive)
2,O=c1c(/C=N/Nc2ccccc2)c(Sc2nnnn2-c2ccccc2)nc2ccccn12,-0.06% (inactive)
3,O=C1c2cccc3c(N4CCCCC4)ccc(c23)C(=O)N1c1cccc(O)c1,6.35% (inactive)
4,NC(=O)[C@@H]1CCCNc2c(I)cc([N+](=O)[O-])cc2C(=O)N[C@@H](CCC(=O)O)C(=O)N[C@@H](CO)C(=O)N1,0% (inactive)
5,CC(=O)Nc1ccccc1,-0.1% (inactive)
6,CCOC(=O)/C(=C\c1ccc(N2CCC(c3ccccc3)=N2)cc1)C(C)=O,-0.05% (inactive)
7,CC(=O)Nc1ccccc1C(=O)C(=O)Nc1ccc(F)c(Cl)c1,0.02% (inactive)
8,COCCNC(=O)c1c(CS(=O)(=O)c2ccccc2)noc1C(=O)NCc1ccccc1,-0.04% (inactive)
9,C=CCN(C(=O)CNS(=O)(=O)c1ccccc1)C(C(=O)NCCOC)c1ccncc1 (stereo not drawn),0.23% (inactive)
10,Cc1cc[n+](-c2[nH]c(=O)sc2/C=N/NC([S-])=Nc2ccccc2)cc1C,0.4% (inactive)
11,Nc1c(C(=O)C2CC2)sc2nc(-c3cccs3)cc(C(F)(F)F)c12,3.83% (inactive)
12,Cc1cc(C)n(-c2nc3ccccc3nc2Nc2ccc3[nH]c(=O)[nH]c3c2)n1,4.66% (inactive)
13,C=CCNC(=S)NNC(=O)c1ccc(OCC(C)C)cc1,0.28% (inactive)
14,Cc1ccc(-c2noc(-c3c(C)noc3C)n2)cc1,2% (inactive)
15,COc1ccccc1Nc1ncc(C(=O)N2CCC(C(N)=O)CC2)c2ccccc12,-0.02% (inactive)
16,CCc1cc[n+](-c2nc([O-])sc2C=O)cc1,2.36% (inactive)
17,O=C(CCSc1ccccc1)N1CCN(C(=O)c2ccco2)CC1,25.9% (active)
18,Cc1cc(=O)n2nc(N3CCCC3C(=O)Nc3ccc(C(C)C)cc3)sc2n1 (stereo not drawn),166% (active)
19,COc1ccc(N2C(=O)[C@@H]3[C@H](C2=O)[C@H](C(C)=O)N2c4ccccc4C=C[C@@H]32)cc1,0.08% (inactive)
20,CCOc1ccccc1C(=O)NN1C(=O)CCC1=O,3.75% (inactive)
21,CCOc1ccc(C(=O)NC2CCN(C(=O)Nc3ccccc3OC)CC2)cc1,-0.03% (inactive)
22,CCOc1cccc2c1OC(c1cc(OC)c(OC)c(OC)c1)N1N=C(c3ccc(C)o3)CC21 (stereo not drawn),0.15% (inactive)
23,Cc1cc(C)c(C#N)c(Sc2nnnn2-c2ccccc2)n1,11.6% (inactive)
24,CC(C)NC(=S)N/N=C/c1sc(N2CCCCC2)nc1-c1cccs1,0.18% (inactive)

row,Compound,fluorescence artifact activation
1,Cc1ccc(S(=O)(=O)N2CCOCC2)cc1C(=O)N1C(=O)c2cccc(N)c2C1=O,0.13% (inactive)
2,Cc1ccc(NC(=O)CN(C)c2ccc(S(=O)(=O)N3CCCC3)cn2)cc1,18.6% (active)
3,O=C(COC(=O)c1ccc(O)cc1)Nc1ccc2c(c1)OCCO2,13.1% (active)
4,CN(C)c1ccc(/C=C2\NC(=S)N(Cc3ccccc3)C2=O)cc1,91.1% (active)
5,CC(=O)c1cc(NC(=O)c2ccccc2)c(=O)oc1/C=C/N(C)C,0.09% (inactive)
6,COc1ccccc1N1C(=O)C2C(C(=O)c3ccccc3)=NN(c3ccccc3)C2C1=O (stereo not drawn),1.87% (inactive)
7,Cc1cc(C(=O)O)ccc1-c1ccc(/C=C2\SC(=O)N(CC(=O)Nc3ccc4c(c3)OCO4)C2=O)o1,0.42% (inactive)
8,Nc1nc(SCc2cccc(Br)c2)n[nH]1,0.03% (inactive)
9,CC(=O)NN1C(=O)/C(=C\c2ccc(O)cc2)SC1=S,0.69% (inactive)
10,COc1ccc(C(Nc2ccc(S(=O)(=O)NCC3CCCO3)cc2)C(=O)NC(C)(C)C)cc1OC (stereo not drawn),0.01% (inactive)
11,O=S(=O)(Nc1nc2ccccc2nc1N1CCN(c2ccccn2)CC1)c1ccc(Cl)cc1,-0.09% (inactive)
12,CCCN1C(=O)c2ccccc2NC1c1ccc(O)c(OCC)c1 (stereo not drawn),2.14% (inactive)
13,CCCC1OC23CCCCC2C(C#N)(C#N)C1(C#N)C(=N)O3 (stereo not drawn),36.8% (active)
14,O=C(O)/C=C/C(=O)NCc1csc2ccccc12,94.3% (active)
15,O=C(Cn1c(C(F)(F)F)nc2ccccc21)NCCN1CCCC1,0.11% (inactive)
16,COc1ccc(Cl)cc1NC(=O)CN(C)C(=O)COc1ccccc1F,0.35% (inactive)
17,CCn1c(CNc2ccc(C(=O)O)cc2)nc2ccccc21,-0.08% (inactive)
18,CC(C)C(C(=O)O)N1C(=O)/C(=C/c2cccn2C)SC1=S (stereo not drawn),12.3% (active)
19,COc1ccc(NC(=O)CCN2CCCC2)c(OC)c1,27.4% (active)
20,CN(C)c1ccc(/C=C2\C(=N)N3N=C(CC(=O)N4CCCCC4)SC3=NC2=O)cc1,11.2% (inactive)
21,COc1ccc(Nc2cccc3ccccc23)cc1,53.2% (active)
22,O=C(C1=NN(c2ccccc2)C2C(=O)N(c3ccccc3)C(=O)C12)c1ccccc1 (stereo not drawn),-0.1% (inactive)
23,CCN(C(=O)CSc1nnc(COc2ccccc2F)n1N)c1c(N)n(Cc2ccccc2)c(=O)[nH]c1=O,382% (active)
24,CCC(CC)C(=O)c1c[nH]c(C(=O)N2CCN(c3ccccc3F)CC2)c1,17% (active)

row,Compound,fluorescence artifact activation
1,Cc1cc(C)c2c(=O)n(-c3ccccc3)[nH]c2n1,0.96% (inactive)
2,COC1C(CO)OC(n2c3c(Cl)cccc3c3c4c(c5c6cccc(Cl)c6[nH]c5c32)C(=O)NC4=O)C(O)C1O (stereo not drawn),0.02% (inactive)
3,CCOC(=O)c1[nH]c2ccc(OCC)cc2c1CCCN1C(=O)c2ccccc2C1=O,87.1% (active)
4,CN(C)c1ccc(/C=C(/C#N)C(=O)Nc2nc3c(s2)CCN(Cc2ccccc2)C3)cc1,0.06% (inactive)
5,CC(=O)OCC[N+](C)(C)C,13.6% (active)
6,CCOC(=O)NC1(C(F)(F)F)C(=O)NC(C)=C1C(=O)OC (stereo not drawn),5.24% (inactive)
7,CN(Cc1ccccc1)C(=O)c1cccc(N2C(=O)NC3CC2(C)Oc2ccccc23)c1 (stereo not drawn),14.2% (active)
8,CCCN1C(=O)/C(=C\C=C2\N(CC)c3ccccc3C2(C)C)SC1=S,0.28% (inactive)
9,O=C(CO/N=C/c1ccccc1OC(F)F)NCc1cccs1,16.6% (active)
10,O=C1NC(=S)S/C1=C/c1ccc(N2CCOCC2)o1,1.59% (inactive)
11,CC[n+]1c(/C=C/N(C)c2ccccc2)oc2ccccc21,-0.02% (inactive)
12,CCC1OC23CCCCC2C(C#N)(C(=N)O3)C1(C#N)C#N (stereo not drawn),0.21% (inactive)
13,N#Cc1ccc(S(=O)(=O)NC2CCCCNC2=O)cc1 (stereo not drawn),26.9% (active)
14,CCOc1ccc2ccccc2c1CNCCN1CCOCC1,9.02% (inactive)
15,CCCCCCCCOc1ccc(C2OC34CCCCC3C(C#N)(C#N)C2(C#N)C(=N)O4)cc1 (stereo not drawn),4.01% (inactive)
16,Cc1ccc(NC(=O)C(C)Sc2nnc(C)n2C2CC2)cc1S(=O)(=O)N1CCOCC1 (stereo not drawn),0.96% (inactive)
17,CN(C)c1ccc(/C=C/c2nc3ccccc3c(=O)[nH]2)cc1,0.27% (inactive)
18,COc1ccc(C(=O)O)cc1S(=O)(=O)NCCc1ccccn1,0.58% (inactive)
19,CN(C)CCOc1ccccc1C(C)(C)C,0.06% (inactive)
20,CC1(C)CC(=O)C(C=Nc2ccc(C(=O)c3ccccc3)cc2N=CC2=C(O)CC(C)(C)CC2=O)=C(O)C1,0.03% (inactive)
21,CC(=O)NC(CCS(C)(=O)=O)C(=O)Nc1cc(C)on1 (stereo not drawn),0.57% (inactive)
